In the library only some 1.4% were active in any assay of this set; here they are far more common.
hK5 inh: blocks human kallikrein 5 protease activity | Q9Y337 | actives 0.59% (n = 210,000) | recombinant hK5, fluorogenic AMC substrate cleavage | inhibition, % at 5 µM;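 active = inhibition of 40% or more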;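 also: 0% = enzyme controls without compound and 100% = no-enzyme blanks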
Calpain2 inh: inhibitors of pig calpain II; actives 0.37% (n = 220,000); purified calpain II, fluorogenic peptide substrate, 30 min; inhibition, % at 16 µM;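 active = inhibition above about 50%, limit read from the data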
thrombin 1536: inhibitors of human thrombin. P00734. alpha-thrombin, Boc-VPR-AMC fluorogenic substrate cleavage. inhibition, % at 5 µM. AID 1046. actives 0.26% (n = 220,000);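 active = inhibition at or above 40%; inactive = inhibition below 40%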;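 also: 0% = enzyme with no compound and 100% = wells without enzyme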
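Material: human alpha-thrombin enzyme / Medium: pH 7.5 Tris (50 mM) with NaCl 150 mM, Tween 20 0.05% / Compound: single-point dosing at 5 µM, 0.2% DMSO / Incubation: enzyme reaction carried out at room temperature / Detection: AMC fluorescence, 355/460 nm / Read-out basis: percent inhibition scaled between no-compound controls and no-enzyme blanks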
FXIa inh: inhibitors of human coagulation factor XIa. purified FXIa, Boc-Glu-Ala-Arg-AMC fluorogenic substrate. inhibition, % at 5 µM. actives 0.14% (n = 220,000);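 active = inhibition of at least 40%; inactive = inhibition below 40%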;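 also: fluorescence of freed AMC excited at 355 nm; 0% = enzyme without compound and 100% = no enzyme blank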
FXIIa inh: inhibitors of human coagulation factor XIIa; purified FXIIa, Boc-QGR-AMC fluorogenic substrate, 2 h; inhibition, % at 5 µM; actives 0.3% (n = 220,000); AID 800; in the data active = inhibition above about 40%;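 also: 0% = enzyme with no compound and 100% = blank without enzyme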
Furin inhibitor: inhibitors of human furin | P09958 | inhibition, % at 20 µM or 30 µM | purified furin, fluorogenic substrate cleavage | AID 463115 | actives 0.061% (n = 220,000); in the data active = inhibition above about 25%
Target sequence (P09958 108-714 limits assumed): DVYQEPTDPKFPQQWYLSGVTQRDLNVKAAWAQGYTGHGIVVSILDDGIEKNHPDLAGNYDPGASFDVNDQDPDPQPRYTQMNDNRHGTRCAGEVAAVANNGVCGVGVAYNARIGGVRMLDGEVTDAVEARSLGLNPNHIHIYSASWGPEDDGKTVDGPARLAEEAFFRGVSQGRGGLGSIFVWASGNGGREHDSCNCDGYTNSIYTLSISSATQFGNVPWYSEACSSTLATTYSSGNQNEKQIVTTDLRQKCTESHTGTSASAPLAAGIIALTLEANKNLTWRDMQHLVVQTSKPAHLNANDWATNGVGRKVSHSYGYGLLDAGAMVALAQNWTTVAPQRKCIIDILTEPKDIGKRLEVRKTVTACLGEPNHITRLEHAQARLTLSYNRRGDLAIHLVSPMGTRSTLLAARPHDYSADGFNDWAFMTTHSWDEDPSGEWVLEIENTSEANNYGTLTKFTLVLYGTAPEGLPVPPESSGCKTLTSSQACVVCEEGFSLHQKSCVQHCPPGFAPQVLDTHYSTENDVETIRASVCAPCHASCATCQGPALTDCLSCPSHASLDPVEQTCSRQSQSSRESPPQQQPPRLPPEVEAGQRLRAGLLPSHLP
* hit, by the source's call; i = inactive; x = no result shown.

SMILES	hK5 inh	Calpain2 inh	thrombin 1536	FXIa inh	FXIIa inh	Furin inhibitor
CCC(C)NC(=O)c1ccccc1NC(=O)CN(c1cc(C)ccc1OC)S(C)(=O)=O (centres undefined)	x	-17.5	-1.7	0.3	18.2	-18.8
CCC(C(=O)OCC(=O)Nc1ccc(SC(F)F)cc1)c1ccccc1 (centres undefined)	23.8	50.9*	51.2*	2.5	-2.5	-10.3
COc1cc(OC)cc(C(=O)NNC(=O)c2ccccc2Br)c1	30.5	18.2	88.6*	-4.0	0.9	-6.4
CC(c1nc2ccccc2c(=O)[nH]1)N(C)c1ccc2ccccc2c1 (centres undefined)	-15.6	-0.1	-9.6	-1.9	6.2	-3.3
O=C(NCCC1=CCCCC1)c1cc(-c2ccncc2)nc2ccccc12	1.8	-39.0	-4.9	-0.5	16.4	-21.5
CCOCCCNC(=O)c1cccs1	42.5*	9.4	21.5	12.7	21.8	-11.0
CC(C)c1ccc(/C=N/NC(=O)CN(c2cccc(Cl)c2Cl)S(C)(=O)=O)cc1	12.8	-11.3	-1.1	-9.5	2.1	-17.0
CCCCc1nc(N)c(C#N)c(-c2ccco2)c1CCC	-6.8	-58.8	0.0	3.0	12.5	-6.9
NS(=O)(=O)c1ccc(NC(=O)Nc2ccc(Cl)cc2)cc1	44.4*	19.8	-0.9	-0.3	6.3	-14.5
CN1CC2(Cc3c1ccc1ccccc31)C(=O)OC(C)(C)OC2=O	-9.2	i	9.2	1.0	24.7	-4.6
N/C(=N/S(=O)(=O)c1ccccc1)c1cccc([N+](=O)[O-])c1	x	4.0	-3.9	-0.5	5.5	-22.7
O/N=C(\c1ccc(Cl)cc1)c1cc2ccccc2o1	10.4	64.6*	-3.2	8.3	25.9	-30.4
COc1ccc(Cl)cc1N(CC(=O)NC(C(C)C)C(C)C)S(C)(=O)=O	-11.3	3.8	-12.3	0.6	7.3	-7.6
O=C(c1nc2nc(-c3ccccc3)cc(C(F)(F)F)n2n1)N1CCCCC1	63.8*	1.6	22.4	12.7	16.2	-20.3
O=S(=O)(c1ccc(F)cc1)N(CCO)CC(O)Cn1c2ccccc2c2ccccc21 (centres undefined)	24.2	-6.2	22.1	6.4	9.9	-12.2
Cc1cccc(C(=O)NC2CCN(C(=S)NCc3ccco3)CC2)c1	13.7	-18.4	1.5	25.1	16.1	-6.1
COc1ccc(N(C(=O)Cn2nnc(-c3ccc(Cl)cc3)n2)C(C(=O)NCC2CCCO2)c2ccc(C)cc2)cc1 (centres undefined)	-7.2	26.7	-10.8	-2.5	12.2	-31.9
O=C(Nc1ncnc2sc3c(c12)CCCCC3)c1ccc(F)cc1	6.4	23.1	-1.7	13.5	47.4*	-9.0
CCOC(=O)n1c(=O)n(Cc2c(Cl)cccc2Cl)c2ccccc21	42.5*	20.4	6.0	1.8	14.4	-17.2
O=C1SCCC1NC(=O)C(c1ccccc1)c1ccccc1 (centres undefined)	93.7*	10.6	13.8	60.4*	40.0*	-3.8
COc1ccc(Cn2cccc(NC(=O)Nc3ccc(F)cc3)c2=O)cc1	-9.3	-17.1	-2.4	-3.5	6.3	-17.0
CC(C)Cn1c(N)c(C(=O)COC(=O)c2cc(F)cc(F)c2)c(=O)n(C)c1=O	3.5	39.8	-3.3	-4.5	11.3	-20.2
CC12CCC(c3c(C(=O)O)nn(-c4ccccc4)c31)C2(C)C (centres undefined)	12.3	13.5	-2.7	2.5	4.8	-7.8
COc1ccccc1NC(=O)c1sc2ncn(Cc3cccc(C)c3)c(=O)c2c1C	43.6*	i	100.2*	6.6	5.8	-5.9
Nc1sc2c(c1C(=O)NC1CCS(=O)(=O)C1)CCC2 (centres undefined)	45.0*	-33.6	19.3	6.8	20.2	-1.5
SMILES	hK5 inh	Calpain2 inh	thrombin 1536	FXIa inh	FXIIa inh	Furin inhibitor
COc1ccc(C2C(C(=O)N3CCN(C)CC3)c3ccccc3C(=O)N2C2CCCCC2)cc1 (centres undefined)	-11.3	18.2	-5.6	10.7	-1.2	-28.7
CCN(C(=O)COC(=O)/C=C/c1c(C)nn(-c2ccccc2)c1C)C1CCS(=O)(=O)C1 (centres undefined)	31.6	5.0	14.5	42.6*	26.3	-4.6
Cc1ccccc1NC(=O)c1ccccc1NC(=O)Cc1cccc2ccccc12	-5.6	29.4	0.7	3.5	13.4	0.6
CC1Cc2ccccc2N1C(=S)NC(=O)c1ccco1 (centres undefined)	-0.8	52.2*	-3.4	-3.0	2.5	-19.3
COc1ccc(/C=N/NC(=O)c2ccccc2O)cc1Cn1nnc2ccccc21	2.8	-3.0	-5.7	0.3	2.1	-22.1
CCOC(=O)c1sc(NC(=O)CSc2nc3ccccc3o2)c(C(=O)OCC)c1C	-17.4	9.4	-1.7	6.0	13.4	-9.0
COC(=O)c1ccccc1NC(=O)N1CCN(S(=O)(=O)c2ccc(Cl)cc2)CC1	102.4*	-16.3	19.5	-7.6	6.9	-17.9
O=C(NNC1=NCCCCC1)Nc1cccc(Cl)c1	23.9	22.3	40.1*	46.6*	41.6*	-2.7
CCN1C(=O)/C(=C\c2ccco2)C(C(=O)OC)=C1C	9.9	9.3	3.2	25.4	43.1*	0.2
COc1cccc(-c2cc(C(=O)Nc3c(C)nn(Cc4ccccc4)c3C)no2)c1	55.4*	43.9	41.2*	9.7	9.6	-4.0
COCCCNC(=O)c1c(N)n(-c2ccc3c(c2)OCO3)c2nc3ccccc3nc12	104.6*	x	-0.1	-9.1	-10.8	-20.9
Cn1c(SCC(=O)Nc2cccc(C(=O)O)c2)nnc1-c1cc2cc(Br)ccc2o1	-27.4	-88.9	-2.2	-5.2	8.8	-19.0
CCOc1ccc(S(=O)(=O)N2CCCCC2)c2ccccc12	-10.1	5.1	2.4	1.3	24.1	-8.6
CCN(CC)S(=O)(=O)c1ccc2c(c1)c(=O)c(C(=O)NCc1cccs1)cn2C	-7.0	-23.1	63.6*	5.1	11.9	-29.4
CN(C)S(=O)(=O)c1ccc2c(c1)nc(CCC(=O)NCC1CCCCC1)n2C	-5.0	-16.5	-2.1	-3.4	17.3	-18.7
Cn1ncc(Cl)c1C(=O)N/N=C/c1cccc(OC2CSC2)c1	-2.1	28.1	12.8	2.1	21.1	-19.9
O=C(NCCO)C(=O)c1c(-c2ccccc2)cc2ccccn12	3.3	-17.8	1.8	0.1	13.4	-18.6
CCCCOC(=O)n1ccc(C(=O)Nc2ccccc2OC)n1	4.1	-38.3	44.7*	2.7	15.6	-16.3
COc1ccc(/C=C2\CCCC3C2=NN(C(=O)COC(=O)CNC(=O)c2ccccc2)C3c2ccc(OC)cc2)cc1 (centres undefined)	47.0*	-87.3	12.9	2.5	16.3	2.4
Cc1cc([N+](=O)[O-])nn1CC(=O)N1CCN(Cc2ccccc2)CC1	1.2	18.5	4.0	2.3	6.7	-13.7
Cc1ccc(NC(=O)Nc2ncccc2C)cc1	-19.0	-23.8	1.6	1.6	13.3	-17.6
Cc1cc(NC(=O)CSc2ccccn2)no1	1.2	-3.0	-1.4	2.8	6.1	-28.0
Cc1cc(NC(=O)CSc2nc3cc(C(=O)NCCCOC(C)C)ccc3c(=O)n2Cc2ccco2)no1	1.8	60.9*	-0.5	3.2	3.6	-16.4
CCOc1ccccc1C(=O)Nc1nnc(SCC(=O)N2CCOCC2)s1	42.8*	9.3	54.5*	31.7	25.1	-1.5
